ChEMBL document CHEMBL5149984, “Discovery of HN37 as a Potent and Chemically Stable Antiepileptic Drug Candidate” (J Med Chem, 2021)

Experiments:
[1] = tested on: Mus musculus; experiment: Anticonvulsant activity in pentylenetetrazol induced Kunming mouse model of seizure at 30 mg/kg, po after 1 hr; assay type: functional
Method in brief: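 sc-PTZ test in male KM mice. Compound suspended in 0.5% CMC-Na and given orally 1 h before PTZ (freshly dissolved in normal saline, 100 mg/kg). Protection against clonic seizures scored; ED50 by nonlinear regression.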

[2] = target: T1, Potassium voltage-gated channel subfamily KQT member 1 (Homo sapiens, UniProt P51787); experiment: Agonist activity at human KCNQ1 channel expressed in CHO cells assessed as shift of half voltage of maximal activation at 10 uM by patch clamp method; assay type: cell-based
T1 sequence (P51787 whole entry): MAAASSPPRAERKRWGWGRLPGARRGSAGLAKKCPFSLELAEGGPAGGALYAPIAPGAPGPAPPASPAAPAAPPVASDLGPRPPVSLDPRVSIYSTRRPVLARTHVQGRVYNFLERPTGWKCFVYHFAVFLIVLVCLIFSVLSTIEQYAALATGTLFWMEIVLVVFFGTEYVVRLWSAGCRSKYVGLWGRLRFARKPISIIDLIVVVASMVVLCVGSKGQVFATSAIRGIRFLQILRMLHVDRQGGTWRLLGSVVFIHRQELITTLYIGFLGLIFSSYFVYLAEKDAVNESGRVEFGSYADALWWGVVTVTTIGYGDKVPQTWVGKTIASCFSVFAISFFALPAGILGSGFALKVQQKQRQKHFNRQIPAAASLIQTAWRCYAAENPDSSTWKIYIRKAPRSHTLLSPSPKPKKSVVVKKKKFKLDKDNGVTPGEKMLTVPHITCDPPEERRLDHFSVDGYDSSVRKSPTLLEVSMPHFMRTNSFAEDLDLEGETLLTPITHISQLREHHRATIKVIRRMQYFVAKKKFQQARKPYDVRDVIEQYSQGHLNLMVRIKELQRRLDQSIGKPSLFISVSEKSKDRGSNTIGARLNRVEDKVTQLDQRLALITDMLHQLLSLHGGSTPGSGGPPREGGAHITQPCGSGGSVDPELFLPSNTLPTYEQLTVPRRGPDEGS
Method in brief: (§1)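 Whole-cell patch clamp at room temperature on CHO cells (DMEM/F12, 10% FBS) transiently co-transfected with EGFP and hKCNQ1, rKCNQ2, rKCNQ3 A278T, hKCNQ4 or hKCNQ5; KCNQ2/3 at 1:1 cDNA ratio. Pipette solution 145 mM KCl, 5 mM MgATP, pH 7.3; bath 140 mM NaCl, 5 mM KCl, pH 7.4, under perfusion. V1/2 from Boltzmann fits; I/I0 is current amplitude with versus without compound; n = 4−6.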

[3] = Toxicity in C57BL/6 mouse assessed as sedative effect at 80 mg/kg; assay type: organism-based; settings: in vivo
[4] = Metabolic stability in human liver microsomes assessed as half life; assay type: ADME, Microsome
[5] = target: T2, Potassium voltage-gated channel subfamily KQT member 4 (Homo sapiens) (UniProt P56696); experiment: Agonist activity at human KCNQ4 channel expressed in CHO cells assessed as amplitude change of outward current at 0.1 uM by patch clamp method; assay type: cell-based; settings: filed as agonist; method in brief: as §1
T2 sequence (whole entry): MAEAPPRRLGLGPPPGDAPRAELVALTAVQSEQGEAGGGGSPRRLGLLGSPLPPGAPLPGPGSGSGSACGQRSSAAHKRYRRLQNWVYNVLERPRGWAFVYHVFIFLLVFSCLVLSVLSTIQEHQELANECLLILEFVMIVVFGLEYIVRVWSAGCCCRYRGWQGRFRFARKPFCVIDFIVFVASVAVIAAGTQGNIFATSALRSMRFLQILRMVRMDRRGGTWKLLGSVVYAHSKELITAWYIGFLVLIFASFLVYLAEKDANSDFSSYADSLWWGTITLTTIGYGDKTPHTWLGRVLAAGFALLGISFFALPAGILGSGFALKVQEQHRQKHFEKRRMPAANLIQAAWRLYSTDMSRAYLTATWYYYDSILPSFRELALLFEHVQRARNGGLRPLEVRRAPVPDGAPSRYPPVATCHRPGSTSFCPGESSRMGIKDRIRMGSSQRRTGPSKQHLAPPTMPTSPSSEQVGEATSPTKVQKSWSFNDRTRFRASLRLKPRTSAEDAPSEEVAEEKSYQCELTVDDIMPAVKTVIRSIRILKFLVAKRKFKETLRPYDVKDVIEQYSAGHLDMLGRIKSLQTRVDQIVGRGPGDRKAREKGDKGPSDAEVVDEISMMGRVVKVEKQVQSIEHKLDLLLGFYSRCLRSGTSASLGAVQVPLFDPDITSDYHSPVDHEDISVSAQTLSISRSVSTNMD

[6] = Tmax in Sprague-Dawley rat at 20 mg/kg, po measured upto 24 hrs by LC-MS/MS method; assay type: ADME, organism-based; settings: in vivo
Method in brief: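 Male SD rats (180–220 g) dosed orally at 2, 6 and 20 mg/kg, handled like the mice: fasting, 5% DMSO/5% Tween 80/saline vehicle, acetonitrile extraction, LC-MS/MS of plasma. In a separate set at 6 mg/kg p.o., blood and brain were sampled together.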

[7] = Cmax in Sprague-Dawley rat blood at 6 mg/kg, po measured upto 24 hrs by LC-MS/MS method; assay type: ADME, organism-based; parameters: time < 24 hrs, dose 6 mg/kg, route po
Method in brief: (§2)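 Male SD rats (180−220 g) given single oral doses of 2, 6 and 20 mg/kg; handled as in the mouse PK study (fasted 12 h before and 2 h after dosing, 5% DMSO/5% Tween 80/90% saline formulation). In a separate 6 mg/kg p.o. set, blood and brain were sampled together. Plasma and brain levels by LC−MS/MS.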

[8] = Half life in Sprague-Dawley rat at 6 mg/kg, po measured upto 24 hrs by LC-MS/MS method; assay type: ADME, organism-based; settings: in vivo; method in brief: as §2
[9] = tested on: Mus musculus; experiment: Anticonvulsant activity in MES induced Kunming mouse model of seizure at 3 mg/kg, po after 1 hr; assay type: functional
Method in brief: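 MES test in male KM mice. Compounds freshly suspended in 0.5% CMC-Na and given by gavage at 20 mL/kg; 160 V stimulus through ear clips. Protection scored as absence of hindlimb tonic extension; time course at 0.25, 0.5, 1 and 2 h, otherwise tested at 1 h. ED50 from dose−response by nonlinear regression; Fisher's exact test versus vehicle.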

[10] = AUC(0 to t) in Kunming mouse plasma at 5 mg/kg, po measured upto 24 hrs by LC-MS/MS method; assay type: ADME, organism-based; parameters: dose 5 mg/kg, time < 24 hrs, route po
Method in brief: (§3)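 KM male mice (18−24 g), fasted 12 h before and 2 h after dosing. HN37 given orally at 5 mg/kg in 5% DMSO/5% Tween 80/90% saline, or iv at 2 mg/kg after dilution in saline with 1% Tween 80; n = 3 per time point. Blood sampled 0.25–24 h (from 0.083 h after iv); whole brain taken after oral dosing. Plasma and brain extracted with acetonitrile, quantified by LC−MS/MS; AUC0−t by trapezoidal method.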

[11] = Metabolic stability in monkey liver microsomes assessed as half life; assay type: ADME, Macaca mulatta, Microsome; settings: rhesus monkey
[12] = target: Potassium voltage-gated channel subfamily KQT member 5 (Homo sapiens) (UniProt Q9NR82); experiment: Agonist activity at human KCNQ5 channel expressed in CHO cells assessed as shift of half voltage of maximal activation at 0.1 uM by patch clamp method; assay type: cell-based; settings: filed as agonist; method in brief: as §1
[13] = AUC(0 to t) in Kunming mouse plasma at 2 mg/kg, iv measured upto 24 hrs by LC-MS/MS method; assay type: ADME, organism-based; parameters: time < 24 hrs, dose 2 mg/kg, route iv; method in brief: as §3

Sequence of Potassium voltage-gated channel subfamily KQT member 5 (Homo sapiens) (Q9NR82 whole entry): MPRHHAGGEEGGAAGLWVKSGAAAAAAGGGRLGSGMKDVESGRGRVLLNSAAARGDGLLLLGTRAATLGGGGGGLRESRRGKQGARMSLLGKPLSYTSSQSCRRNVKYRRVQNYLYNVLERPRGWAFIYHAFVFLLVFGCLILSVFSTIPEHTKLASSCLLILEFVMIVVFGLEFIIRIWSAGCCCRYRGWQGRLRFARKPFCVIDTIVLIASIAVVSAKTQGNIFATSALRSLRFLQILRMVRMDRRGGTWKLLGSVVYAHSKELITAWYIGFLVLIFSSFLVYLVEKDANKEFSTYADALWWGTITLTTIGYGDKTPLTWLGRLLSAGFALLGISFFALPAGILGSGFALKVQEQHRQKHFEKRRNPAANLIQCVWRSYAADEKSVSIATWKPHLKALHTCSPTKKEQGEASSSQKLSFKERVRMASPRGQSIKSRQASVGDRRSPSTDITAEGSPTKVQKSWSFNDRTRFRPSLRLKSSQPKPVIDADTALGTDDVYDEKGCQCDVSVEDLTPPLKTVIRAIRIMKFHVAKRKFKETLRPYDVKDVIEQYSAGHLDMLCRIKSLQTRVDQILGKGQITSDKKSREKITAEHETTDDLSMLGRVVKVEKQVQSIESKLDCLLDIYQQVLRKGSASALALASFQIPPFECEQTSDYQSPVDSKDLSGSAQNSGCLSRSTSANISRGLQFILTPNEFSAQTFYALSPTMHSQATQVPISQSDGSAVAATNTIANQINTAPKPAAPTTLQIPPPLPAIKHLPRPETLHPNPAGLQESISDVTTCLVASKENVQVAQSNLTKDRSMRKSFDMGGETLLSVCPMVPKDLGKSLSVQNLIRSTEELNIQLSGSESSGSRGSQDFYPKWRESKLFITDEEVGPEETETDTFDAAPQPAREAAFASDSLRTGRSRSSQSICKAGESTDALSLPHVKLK

| SMILES | Activity [1] [%] | Activity [2] [mV] | Activity [3] | half-life [4] [min] | Activity [5] | Tmax [6] [h] | Cmax [7] [ng/mL] | half-life [8] [min] | Activity [9] [%] | AUC(0-t) at 24 h [10] [ng·h/mL] | half-life [11] [min] | Activity [12] [mV] | AUC(0-t) at 24 h [13] [ng·h/mL] |
| --- | --- | --- | --- | --- | --- | --- | --- | --- | --- | --- | --- | --- | --- |
| CCOC(=O)Nc1ccc(NCc2ccc(F)cc2)cc1N [EZOGABINE] | 50 | -8.03 | Toxic | – | – | – | – | – | – | – | – | – | – |
| C#CCN(Cc1ccc(F)cc1)c1cc(C)c(NC(=O)OC)c(C)c1 | – | – | – | 27.7 | 3.76 | 3.67 | 162 | 142 | 62.5 | 321 | 18.1 | -9.03 | 531 |
